Assay results published in ChEMBL document CHEMBL1125286, “Zatosetron, a potent, selective, and long-acting 5HT3 receptor antagonist: synthesis and structure-activity relationships” (J Med Chem, 1992).

Columns and labels:
[1] = molecular target: T1, Serotonin 3 (5-HT3) receptor (Rattus norvegicus) (UniProt P35563+Q9JJ16); test: 5-hydroxytryptamine 3 receptor antagonistic activity was measured by the inhibition of 5H+ T-induced bradycardia after iv administration of 1000 ug/kg dose in urethane-anesthetized rats; format: functional, organism-based
Outline: (§1)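 Urethane-anesthetized rats. First 5HT challenge 30 μg/kg iv gives a transient bradycardia. Once heart rate is back at steady state (≤5 min), test compound or saline goes in via the femoral vein. 5HT 30 μg/kg iv is repeated 15 min later. % inhibition is the difference between first and second bradycardia at peak, each animal its own control. Means ± SEM, groups of 3–16 rats.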

[2] = molecular target: T1, Serotonin 3 (5-HT3) receptor (Rattus norvegicus); test: 5-hydroxytryptamine 3 receptor antagonistic activity measured by inhibition of 5-HT-induced bradycardia (iv administration 10 ug/kg dose in urethane-anesthetized rats); format: functional, organism-based; outline: as §1
[3] = molecular target: T1, Serotonin 3 (5-HT3) receptor (Rattus norvegicus); test: 5-hydroxytryptamine 3 receptor antagonistic activity was measured by the inhibition of 5H+ T-induced bradycardia after iv administration of 3 ug/kg dose in urethane-anesthetized rats; format: functional, organism-based
Outline: (§2)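 Urethane-anesthetized rats; antagonist or saline given iv via femoral vein after heart rate settled (≤5 min) from an initial 5HT challenge (30 µg/kg iv). 5HT was given again 15 min later. Peak bradycardia measured, each rat its own control; % inhibition = difference between first and second responses. Groups of 3–16 rats, means ± SEM.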

[4] = molecular target: T1, Serotonin 3 (5-HT3) receptor (Rattus norvegicus); test: Compound was tested for the inhibition of 5-HT-induced bradycardia after peroral administration of 300 ug/kg dose in urethane-anesthetized rats; format: functional, organism-based
Outline: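 Fasted rats dosed by gavage (5 mL/kg) with compound or distilled-water vehicle. Urethane anesthesia and surgical preparation 15–20 min before challenge. 5HT 0.03 mg/kg iv given 1 h after dosing. Peak bradycardia is compared with vehicle-treated controls. Means ± SEM, groups of 3–11 rats.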

[5] = molecular target: T1, Serotonin 3 (5-HT3) receptor (Rattus norvegicus); test: Compound was tested for the inhibition of 5-HT-induced bradycardia after peroral administration of 100 ug/kg dose in urethane-anesthetized rats; format: functional, organism-based
Outline: (§3)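 Fasted rats gavaged (5 mL/kg) with antagonist or vehicle (distilled water). Urethane anesthesia and surgical preparation followed, 15–20 min before 5HT challenge. 5HT 30 µg/kg iv given 1 h after dosing, with vehicle-treated rats as controls. Peak % inhibition of bradycardia in groups of 3–11, means ± SEM.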

[6] = molecular target: T1, Serotonin 3 (5-HT3) receptor (Rattus norvegicus); test: Compound was tested for the inhibition of 5-HT-induced bradycardia after peroral administration of 0.1 mg/kg at 6 hours in urethane-anesthetized rats; format: functional, organism-based; set-up: dose 0.1 mg/kg; settings: at 0.1 mg/kg
Outline: (§4)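 Duration study: antagonist or vehicle gavaged to conscious fasted rats (5 mL/kg). Rats were urethane-anesthetized and surgically prepared, then challenged with 5HT 0.03 mg/kg iv at the stated time after dosing. Vehicle-treated rats served as controls. Peak inhibition of bradycardia recorded in groups of 3–11, means ± SEM.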

[7] = molecular target: T1, Serotonin 3 (5-HT3) receptor (Rattus norvegicus); test: Compound was tested for the inhibition of 5-HT-induced bradycardia after peroral administration of 0.1 mg/kg at 1 hour in urethane-anesthetized rats; format: functional, organism-based; set-up: dose 0.1 mg/kg; settings: at 0.1 mg/kg; outline: as §4
[8] = molecular target: T1, Serotonin 3 (5-HT3) receptor (Rattus norvegicus); test: Inhibition of 5-HT-induced bradycardia by 5-hydroxytryptamine 3+; format: functional
[9] = molecular target: T1, Serotonin 3 (5-HT3) receptor (Rattus norvegicus); test: Compound was tested for the inhibition of 5-HT-induced bradycardia after peroral administration in urethane-anesthetized rats
[10] = system: Serotonin 3 receptor (Cavia porcellus); test: In vitro binding affinity was measured for 5-hydroxytryptamine 3 receptor in the guinea pig ileum.
[11] = molecular target: T1, Serotonin 3 (5-HT3) receptor (Rattus norvegicus); test: Compound was tested for the inhibition of 5-HT-induced bradycardia after intravenous administration of 1 ug/kg dose in urethane-anesthetized rats; format: functional, organism-based; outline: as §2
[12] = molecular target: T1, Serotonin 3 (5-HT3) receptor (Rattus norvegicus); test: Compound was tested for the inhibition of 5-HT-induced bradycardia after peroral administration of 0.1 mg/kg at 0.5 hours in urethane-anesthetized rats; format: functional, organism-based; set-up: dose 0.1 mg/kg; settings: at 0.1 mg/kg; outline: as §4
[13] = molecular target: T1, Serotonin 3 (5-HT3) receptor (Rattus norvegicus); test: Compound was tested for the inhibition of 5-HT-induced bradycardia after peroral administration of 1000 ug/kg dose in urethane-anesthetized rats; format: functional, organism-based; outline: as §3
[14] = molecular target: T1, Serotonin 3 (5-HT3) receptor (Rattus norvegicus); test: Compound was tested for the inhibition of 5-HT-induced bradycardia after peroral administration of 30 ug/kg dose in urethane-anesthetized rats; format: functional, organism-based; outline: as §3
[15] = molecular target: T1, Serotonin 3 (5-HT3) receptor (Rattus norvegicus); test: Compound was tested for the inhibition of 5-HT-induced bradycardia after peroral administration of 0.1 mg/kg at 3 hours in urethane-anesthetized rats; format: functional, organism-based; set-up: dose 0.1 mg/kg; settings: at 0.1 mg/kg; outline: as §4
[16] = molecular target: T1, Serotonin 3 (5-HT3) receptor (Rattus norvegicus); test: Compound was tested for the inhibition of 5-HT-induced bradycardia after intravenous administration of 0.3 ug/kg dose in urethane-anesthetized rats; format: functional, organism-based; outline: as §2
[17] = molecular target: T1, Serotonin 3 (5-HT3) receptor (Rattus norvegicus); test: Compound was tested for the inhibition of 5-HT-induced bradycardia after peroral administration of 0.1 mg/kg at 16 hours in urethane-anesthetized rats; format: functional, organism-based; set-up: dose 0.1 mg/kg; settings: at 0.1 mg/kg; outline: as §4
[18] = molecular target: T1, Serotonin 3 (5-HT3) receptor (Rattus norvegicus); test: 5-hydroxytryptamine 3 receptor antagonistic activity as inhibition of 5-HT-induced bradycardia after iv administration of 100 ug/kg dose in urethane-anesthetized rats; format: functional, organism-based; outline: as §1
[19] = molecular target: T1, Serotonin 3 (5-HT3) receptor (Rattus norvegicus); test: 5-hydroxytryptamine 3 receptor antagonistic activity was measured by the inhibition of 5-HT-induced bradycardia after iv administration of 1000 ug/kg dose in urethane-anesthetized rats; format: functional, organism-based; outline: as §1
[20] = molecular target: T1, Serotonin 3 (5-HT3) receptor (Rattus norvegicus); test: Compound was tested for the inhibition of 5-HT-induced bradycardia after intravenous administration of 30 ug/kg dose in urethane-anesthetized rats; format: functional, organism-based; outline: as §1
[21] = molecular target: T1, Serotonin 3 (5-HT3) receptor (Rattus norvegicus); test: 5-HT3 receptor antagonistic activity was measured by the inhibition of 5-HT-induced bradycardia after iv administration of 1000 ug/kg dose in urethane-anesthetized rats; format: functional, organism-based; outline: as §1

SMILES: CN1[C@@H]2CC[C@H]1C[C@H](OC(=O)c1ccccc1)C2
- inhibition [1]: 88.1%

SMILES: CN1C2CCC1CC(OC(=O)c1cccc3c1Cc1ccccc1-3)C2 (stereo not given)
- inhibition [1]: 51%

SMILES: CC1Cc2cccc(C(=O)OC3CC4CCC(C3)N4C)c2O1 (stereo not given)
- inhibition [2]: 30.6%

SMILES: COc1cc2c(c(C(=O)NC3CC4CCC(C3)N4C)c1)OC(C)C2 (stereo not given)
- inhibition [2]: 28.9%

SMILES: Cc1cc2c(c(C(=O)NC3CC4CCC(C3)N4C)c1)OC(C)(C)C2 (stereo not given)
- inhibition [3]: 11.2%
- inhibition [2]: 87.1%

SMILES: CC1Cc2cc(Cl)cc(C(=O)NC3CC4CCC(C3)N4C)c2O1 (stereo not given)
- inhibition [3]: 79.8%
- inhibition [4]: 89.7%
- inhibition [5]: 74.6%
- inhibition [6]: 71.4%
- inhibition [7]: 74.6%
- ED50 [8]: 0.001 mg/kg
- ED50 [9]: 0.063 mg/kg
- -Log KB [10]: 8.27
- inhibition [11]: 58.1%
- inhibition [12]: 87%
- inhibition [13]: 94.6%
- inhibition [2]: 80%
- inhibition [14]: 21.9%
- inhibition [15]: 75.2%
- inhibition [16]: 11%
- inhibition [17]: 0%

SMILES: CC1Cc2cccc(C(=O)NC3CC4CCC(C3)N4C)c2O1 (stereo not given)
- inhibition [2]: 22.3%
- inhibition [18]: 87.6%

SMILES: Cc1cc2c(c(C(=O)OC3CC4CCC(C3)N4C)c1)OCC2 (stereo not given)
- inhibition [2]: 28.8%
- inhibition [18]: 67.2%

SMILES: CN1C2CCC1CC(OC(=O)c1ccc3c(c1)oc1ccccc13)C2 (stereo not given)
- inhibition [1]: 1.5%

SMILES: CN1C2CCC1CC(OC(=O)c1cccc3c1OC(C)(C)C3)C2 (stereo not given)
- inhibition [3]: 20.8%
- inhibition [2]: 38%

SMILES: CN1C2CCC1CC(NC(=O)c1cccc3c1CC(C)(C)O3)C2 (stereo not given)
- inhibition [2]: 2.1%

SMILES: CN1C2CCC1CC(OC(=O)c1ccccc1-c1ccccc1)C2 (stereo not given)
- inhibition [19]: 47.3%

SMILES: COc1cc2c(c(C(=O)OC3CC4CCC(C3)N4C)c1)OC(C)C2 (stereo not given)
- inhibition [2]: 4.1%

SMILES: CC1Oc2c(C(=O)OC3CC4CCC(C3)N4C)cccc2C1C (stereo in doubt; 27)
- inhibition [3]: 35.6%
- inhibition [2]: 32.7%
- inhibition [20]: 47.3%

SMILES: CN1C2CCC1CC(CC(=O)c1ccccc1)C2 (stereo not given)
- inhibition [18]: 31.3%

SMILES: CN1C2CCC1CC(OC(=O)c1ccccc1Oc1ccccc1)C2 (stereo not given)
- inhibition [1]: 54.5%

SMILES: CN1CCC(OC(=O)c2ccccc2)CC1
- inhibition [21]: 0%

SMILES: CN1C2CCC1CC(NC(=O)c1c(Cl)ccc3c1OC(C)(C)C3)C2 (stereo not given)
- inhibition [2]: 0.8%

SMILES: Cc1cc2cccc(C(=O)OC3CC4CCC(C3)N4C)c2o1 (stereo not given)
- inhibition [2]: 7.3%
